Reference: ChEMBL document CHEMBL1125548, “Synthesis and pharmacological studies of N-substituted 6-[(2-aminoethyl)amino]-1,3-dimethyl-2,4(1H,3H)-pyrimidinediones, novel class III antiarrhythmic agents” (1992)

Experiments:
Canis familiaris [1] = experiment: The prolongation effect of the atrial and ventricular effective refractory period was measured before and after the administration at 1 mg/kg; assay type: functional, Canis lupus familiaris, Cardiac atrium
Summary of the method: (§1)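 In vivo, mongrel dogs of either sex (7–13 kg), anesthetized with pentobarbital sodium 30 mg/kg iv. Left femoral artery cannulated for arterial pressure, femoral vein for drug dosing. Effective refractory period measured before and after administration.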

Canis familiaris [2] = experiment: The percentage change of the duration of action potential at 75% repolarization was measured before and after the administration at 3.0 ug/mL; assay type: functional, Canis lupus familiaris
Summary of the method: (§2)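 Canine right-ventricular Purkinje fibers (mongrel dogs 7–11 kg, thiopental-anesthetized) superfused with Tyrode's (pH 7.5, 36 °C, gassed 95% O2/5% CO2). Compounds diluted from 1 mM water stock and added cumulatively. Readings taken 20 min after solution exchange. Result given as percent change in action potential duration.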

Canis familiaris [3] = experiment: The prolongation effect of the atrial and ventricular effective refractory period was measured before and after the administration at 3 mg/kg; assay type: functional, Canis lupus familiaris, Cardiac atrium; summary of the method: as §1
Canis familiaris [4] = experiment: The percentage change of the duration of action potential at 75% repolarization was measured before and after the administration at 1.0 ug/mL; assay type: functional, Canis lupus familiaris; summary of the method: as §2
Canis familiaris [5] = experiment: The prolongation effect of the atrial and ventricular effective refractory period was measured before and after the administration at 0.3 mg/kg; assay type: functional, Canis lupus familiaris, Cardiac atrium; summary of the method: as §1
Canis familiaris [6] = experiment: Percentage change of the duration of action potential at 75% repolarization was measured before and after the administration at 10.0 ug/mL; assay type: functional, Canis lupus familiaris; summary of the method: as §2
Canis familiaris [7] = experiment: The prolongation effect of the atrial and ventricular effective refractory period was measured before and after the administration at 1.0 mg/kg
Canis familiaris [8] = experiment: The percentage change in the effective refractory period was measured before and after the administration at 0.1 mg/kg; assay type: functional, Canis lupus familiaris; details: dose 1.0 mg/kg; in the assay text read “1.0 mg/kg” for “0.1 mg/kg”; summary of the method: as §1
Canis familiaris [9] = experiment: Concentration required for 50% inhibition of tachycardia induced by isoproterenol (0.5ug/mL, iv) in anesthetized dog; assay type: functional; details: Canis lupus familiaris, read-out: ID50 (the source's name)

Row | Structure (SMILES) | ERP (Canis familiaris [1]) [%] | APD75 (Canis familiaris [2]) [%] | ERP (Canis familiaris [3]) [%] | APD75 (Canis familiaris [4]) [%] | ERP (Canis familiaris [5]) [%] | APD75 (Canis familiaris [6]) [%] | ERP (Canis familiaris [7]) [%] | ERP (Canis familiaris [8]) [%] | ED50 (Canis familiaris [9]) [mg/kg]
1 | Cn1c(N2CCN(Cc3ccc([N+](=O)[O-])cc3)CC2)cc(=O)n(C)c1=O.O=C(O)C(=O)O | 0 | 7 | 7 | 3 | 0 | 11 |  |  | 
2 | CSc1ccc(OCCCN2CCN(c3cc(=O)n(C)c(=O)n3C)CC2)cc1.Cl |  | 13 | 15.4 | 4 | 0 | 25 | 7.7 |  | 
3 | CC(C)NCC(O)c1ccc(NS(C)(=O)=O)cc1 (stereo unspecified) [SOTALOL] |  | 8 |  | 0.7 |  | 11.2 |  |  | 
4 | Cl.Cn1c(N2CCN(CCCOc3ccccc3[N+](=O)[O-])CC2)cc(=O)n(C)c1=O |  | 18 |  |  |  | 39 |  | 6.8 | 
5 | CCO.Cn1c(NCCNCC(O)COc2ccccc2)cc(=O)n(C)c1=O (stereo unspecified) |  | 6.9 |  |  |  | 10.1 |  |  | 0.01
6 | Cl.Cn1c(N2CCN(CCCOc3ccccc3Cl)CC2)cc(=O)n(C)c1=O |  | 0 |  |  |  | 7 |  |  | 
7 | Cl.Cn1c(N2CCN(CCOc3ccc([N+](=O)[O-])cc3)CC2)cc(=O)n(C)c1=O |  | 22 |  | 8 |  | 43 |  |  | 
